# TRPN1 ag – zebrafish TRPN1 (NompC) channel agonism; HEK293 zebrafish TRPN1-YFP, Fluo-8 calcium fluorescence; 100% = response to 87 µM carbachol; activation, % at 3 µM; 0.18% of 220,000 active; AID 1424;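 active = activation above its plate's cutoff, the mean activation of test wells on that plate plus 3 SD, cut at about 19% in these data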;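 also: 0% = DMSO alone and 100% = 87 µM carbachol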
#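 Material – zebrafish TRPN1-YFP in HEK293 cells · Doses – 3 µM single point · Schedule – dye 1 h 37 °C plus 30 min RT · Signal – Fluo-8 calcium fluorescence, excitation 470-495 nm, emission 515-575 nm · Read-out – % activation versus carbachol response · Control set – carbachol high, DMSO low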
# V1R ag counter – V1a receptor agonism, counter-screen for OXTR agonists | P37288 | CHO-V1R cells, Fluo-8 calcium fluorescence, agonist mode; 0% DMSO, 100% 3 nM vasopressin | activation, % at 3 µM | 0.25% of 320,000 active | AID 2797;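 active = activation above the mean activation of all tested compounds plus 3 SD, per screening run, cut at about 20% in these data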;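 also: signal is peak over basal fluorescence ratio across a 100 second FLIPR read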
# OXTR potentiate – human OXTR potentiation | activation, % at 3 µM | P30559 | 0.061% of 320,000 active | CHO-OTR cells, Fluo-8 calcium fluorescence, potentiator mode; 0% = oxytocin EC15, 100% = EC100;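 active = activation above that plate's cutoff, the mean activation of tested compounds plus 3 SD, cut at about 6.6% in these data, passing the limit was not always enough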;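 also: 100% uses oxytocin at 75 nM as the full agonist control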
# Target sequence (P30559 whole entry, looked up): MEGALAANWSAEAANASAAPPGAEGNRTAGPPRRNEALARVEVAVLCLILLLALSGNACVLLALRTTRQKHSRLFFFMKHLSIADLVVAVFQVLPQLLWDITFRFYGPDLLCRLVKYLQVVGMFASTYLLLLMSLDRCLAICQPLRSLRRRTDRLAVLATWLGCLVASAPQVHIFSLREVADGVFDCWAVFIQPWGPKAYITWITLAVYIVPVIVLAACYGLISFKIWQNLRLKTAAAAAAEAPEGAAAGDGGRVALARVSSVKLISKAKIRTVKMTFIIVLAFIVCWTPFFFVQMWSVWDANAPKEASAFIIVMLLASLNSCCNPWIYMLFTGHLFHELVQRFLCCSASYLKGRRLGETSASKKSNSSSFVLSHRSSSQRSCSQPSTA
#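 test system = CHO-OTR cells, human receptor | compound = single-point 3.0 µM | schedule = 6 min compound pre-incubation at room temperature, 100 s kinetic read | signal = Fluo-8 no-wash calcium dye fluorescence, excitation 470-495 nm, emission 515-575 nm | repeats = single well per compound, singlicate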
# OXTR ag – agonists of human oxytocin receptor; P30559; CHO-OTR cells, Fluo-8 calcium fluorescence; normalized: DMSO 0%, oxytocin 100%; activation, % at 3 µM; 0.32% of 320,000 active;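 active = activation above the mean of all tested compounds plus 3 SD, cutoff set per screening run, cut at about 20% in these data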;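 also: peak over basal fluorescence ratio from a 100 s FLIPR kinetic read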
# TRPML3 agonist – agonists of human TRPML3 channel; AID 1448; 0.29% of 220,000 active; Q8TDD5; HEK293 TRPML3-YFP, Fluo-8 calcium fluorescence; 100% = the carbachol control signal; activation, % at 3 µM;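 active = activation above its plate's cutoff, the mean activation of the plate's test wells plus 3 SD, cut at about 12% in these data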;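 also: 0% = DMSO only wells and 100% = carbachol wells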
#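 Material: HEK293 cells stably carrying human TRPML3-YFP; compound dosing: single dose, 3 µM final nominal compound, 0.3% DMSO final; incubation: 1-h 37 °C dye load, 5-s basal, 120-s post-compound reads; technique: Fluo-8 intracellular calcium fluorescence, excitation 470-495 nm, emission 515-575 nm; read-out basis: percent activation from peak-to-basal fluorescence ratio, scaled between DMSO and carbachol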
# OXTR ag confirm – human OXTR agonism, confirmation | CHO-OTR cells, Fluo-8 calcium fluorescence, agonist | 20% of 390 active | AID 434963 | activation, % at 3 µM | shares compounds with OXTR ag;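 active = mean activation above about 20% derived from the earlier single-dose screen, limit read from the data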;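 also: peak over minimum fluorescence ratio per well during a 100 second FLIPR read; 0% = DMSO alone and 100% = oxytocin high control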
# V1aR counter 3x – counter-screen for oxytocin receptor agonists: V1a receptor agonists; shares compounds with OXTR ag; CHO-V1R cells, Fluo-8 calcium fluorescence, agonist; activation, % at 3 µM; 10% of 390 active; AID 434991;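 active = mean activation over triplicate exceeds the hit threshold set in the earlier primary screen, cut at about 20% in these data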;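 also: peak over basal fluorescence ratio within a 100 second read; 0% = DMSO alone and 100% = 3 nM vasopressin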
# * = called active by the depositor; . = not tested or not shown. This is a sample that favours compounds with a hit; in the whole collection about 0.55% have one here.
SMILES,TRPN1 ag,V1R ag counter,OXTR potentiate,OXTR ag,TRPML3 agonist,OXTR ag confirm,V1aR counter 3x
CCOc1ccc(NC(=O)C(C)Oc2ccc(C#N)cc2)cc1S(=O)(=O)N1CCCC1 (stereo not given),.,9,-10,20*,.,16,8
Cc1ccc(Cl)cc1N1CCN(C(=O)C2CCN(S(=O)(=O)c3c(C)nn(C)c3C)CC2)CC1,4,16,-12,21*,1,12,11
O=C(Nc1cccc(Cl)c1)Nc1cccc(Cl)c1,10,9,-22,14,5,.,.
Cc1ccc(N(CC(=O)NCc2ccc(Cl)cc2)S(C)(=O)=O)cc1,.,0,-18,-1,.,.,.
CC(=O)n1cc([C@H]2C=C(C(N)=O)O[C@@H](OCc3ccc(CO)cc3)C2)c2ccccc21,.,17,-16,20*,.,19,13
O=[N+]([O-])c1ccc(O)c(-c2cc(C(F)(F)F)nc(-c3ccccc3)n2)c1,.,16,-23,26*,.,15,12
Cc1ccc(-c2nn(-c3cccc(F)c3)cc2CNCc2cccnc2)o1,-1,0,-2,-1,0,.,.
Cc1ccc(NC(=O)c2ccc(S(=O)(=O)NCc3cccnc3)cc2)c(C)c1,.,11,-5,1,.,.,.
COc1cccc(C(=O)NN2C(=S)N(c3ccccc3)C(=O)C2CC(N)=O)c1 (stereo not given),1,-2,-10,-1,1,.,.
Oc1ccc(Cl)cc1CNCc1ccc(Cl)nc1,.,16,-2,20*,.,21*,13
CCCc1cc(=O)oc2cc(OC(C)C(=O)NC3CC(C)(C)NC(C)(C)C3)ccc12 (stereo not given),.,-1,-8,1,.,.,.
CC(Oc1cccc(Cl)c1)C(=O)Nc1ccc(S(=O)(=O)N(C)C2CCN(C)CC2)cc1 (stereo not given),.,15,-12,22*,.,19,14
COC(=O)c1ccc(NC(=S)NC(=O)c2cc(-c3ccccc3)nc3ccccc23)cc1,0,1,-8,1,1,.,.
COc1cccc(NC(=O)Nc2nc(SC(C)(C)C)ns2)c1,.,18,-26,23*,.,13,11
CSc1ccc2c(c1)C(N1CCN(C)CC1)Cc1ccc(F)cc1S2 (stereo not given),.,10,-8,26*,.,4,1
CN1/C(=C/c2cccc[n+]2CCO)Sc2ccccc21,.,0,-14,0,.,.,.
CC(=O)Nc1ccc(S(=O)(=O)N(C)C2CCN(C)CC2)cc1,.,1,-7,0,.,.,.
CSC1=NSC2=NC(=O)/C(=C\c3coc4ccccc4c3=O)C(=N)N12,29*,18,-11,26*,15*,329*,488*
O=C(COC(=O)c1cc(S(=O)(=O)N2CCCC2)ccc1O)Nc1ccc(S(=O)(=O)N2CCOCC2)cc1,0,1,-9,0,1,.,.
COc1ccccc1Oc1ccc2c(c1)C(=O)N(CC(=O)O)C2=O,.,0,-2,1,.,.,.
O=C1/C(=C/c2ccccc2)N=C(N2CCOCC2)N1c1cccc(Cl)c1,-2,7,-10,26*,-1,10,7
O=C(COC(=O)COc1ccc(Cl)cc1Cl)NC1CCS(=O)(=O)C1 (stereo not given),.,1,-2,1,.,.,.
COc1ccc(Cl)cc1NC(=O)NCC1CCN(Cc2cc(C)ccc2C)CC1,.,18,-19,21*,.,6,4
c1cc2c(cc1C1CCCCC1)c1c3n2CCCNC3CCC1 (stereo not given),5,18,-2,26*,1,1,1
COc1ccc(S(=O)(=O)N(n2c(C)nnc2-n2nc(C)cc2C)S(=O)(=O)c2ccc(OC)cc2)cc1,2,0,-15,21*,0,1,1
CC[n+]1c(/C=C/C=C/N(C(C)=O)c2ccccc2)sc2cc(OC)ccc21,10,13,-11,29*,2,69*,91*

# Screening results (PubChem BioAssay)
